Test results: ChEMBL document CHEMBL4725428 (ACS Med Chem Lett, 2020)
Activity calls are given as the source filed them. The rule behind the calls is not given here.

What was measured:
[1] = biological target: T1, Protein cereblon/Focal adhesion kinase 1 (Homo sapiens, UniProt Q05397+Q96SW2); experiment: Protac activity at CRBN/FAK in human PA1 cells assessed as induction of FAK degradation at 1 nM incubated for 8 hrs by Western blot analysis relative to control; format: cell-based; conditions: PA-1
In short: (§1)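 PA1 cells were treated at the indicated doses for 8 h, and FAK was quantified from immunoblots relative to untreated control. Data come from three independent experiments.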

[2] = biological target: T1, Protein cereblon/Focal adhesion kinase 1; experiment: Protac activity at CRBN/FAK in human PA1 cells assessed as induction of FAK degradation at 10 nM incubated for 8 hrs by Western blot analysis relative to control; format: cell-based; conditions: PA-1; in short: as §1
[3] = biological target: T1, Protein cereblon/Focal adhesion kinase 1; experiment: Protac activity at CRBN/FAK in human PA1 cells assessed as FAK degradation at 1 to 100 nM after 8 hrs in presence of 10 uM PF562271; format: cell-based; conditions: PA-1, dose nM 1-100, time 8.0 hrs
In short: (§2)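 For ligand competition, PA1 cells were treated for 8 h with the degrader (1, 10 or 100 nM) alone, or with excess CRBN ligand pomalidomide (10 μM) or FAK ligand PF562271 (10 μM), alone or combined. FAK was read by immunoblot.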

[4] = biological target: T1, Protein cereblon/Focal adhesion kinase 1; experiment: Protac activity at CRBN/FAK in human PA1 cells assessed as reduction FAK degradation at 1 to 100 nM after 8 hrs in presence of 5 uM carfilzomib; format: cell-based; conditions: PA-1, dose nM 1-100, time 8.0 hrs
In short: (§3)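 To test proteasome dependence, PA1 cells received the degrader (1, 10 or 100 nM) for 8 h, either alone or together with MG132 (5 μM) or carfilzomib (5 μM). Each inhibitor was also given alone. FAK was assessed by immunoblot.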

TM3 = experiment: Antiproliferative activity against mouse TM3 cells assessed as effect on cell proliferation after 72 hrs by MTS assay; format: functional, cell-based
[5] = biological target: T1, Protein cereblon/Focal adhesion kinase 1; experiment: Protac activity at CRBN/FAK in human Ramos cells assessed as induction of FAK degradation after 8 hrs by Western blot analysis; format: cell-based
In short: (§4)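 Each cell line was exposed to graded concentrations for 8 h, and FAK protein was detected by immunoblot. DC50 is the concentration giving half-maximal FAK degradation.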

MDA-MB-436 = experiment: Antiproliferative activity against human MDA-MB-436 cells assessed as effect on cell proliferation after 72 hrs by MTS assay; format: functional, cell-based
[6] = biological target: T1, Protein cereblon/Focal adhesion kinase 1; experiment: Protac activity at CRBN/FAK in human PA1 cells assessed as FAK degradation at 1 to 100 nM after 8 hrs in presence of 10 uM pomalidomide; format: cell-based; conditions: PA-1, dose nM 1-100, time 8.0 hrs; in short: as §2
[7] = biological target: T1, Protein cereblon/Focal adhesion kinase 1; experiment: Protac activity at CRBN/FAK in human LNCAP cells assessed as induction of FAK degradation after 8 hrs by Western blot analysis; format: cell-based; in short: as §4
[8] = biological target: T1, Protein cereblon/Focal adhesion kinase 1; experiment: Protac activity at CRBN/FAK in human PA1 cells assessed as reduction FAK degradation at 1 to 100 nM after 8 hrs in presence of 5 uM MG132; format: cell-based; conditions: PA-1, dose nM 1-100, time 8.0 hrs; in short: as §3
[9] = biological target: Protein cereblon/Focal adhesion kinase 1 (Mus musculus, UniProt P34152+Q8C7D2); experiment: Protac activity at CRBN/FAK in mouse TM3 cells assessed as induction of FAK degradation after 8 hrs by Western blot analysis; format: cell-based; in short: as §4
[10] = biological target: T1, Protein cereblon/Focal adhesion kinase 1; experiment: Protac activity at CRBN/FAK in human PA1 cells assessed as induction of FAK degradation after 8 hrs by Western blot analysis; format: cell-based; conditions: pa-1; in short: as §4
Ramos = experiment: Antiproliferative activity against human Ramos cells assessed as effect on cell proliferation after 72 hrs by MTS assay; format: functional, cell-based
[11] = biological target: T1, Protein cereblon/Focal adhesion kinase 1; experiment: Protac activity at CRBN/FAK in human MDA-MB-436 cells assessed as induction of FAK degradation after 8 hrs by Western blot analysis; format: cell-based; in short: as §4
PA-1 = experiment: Antiproliferative activity against human PA1 cells assessed as effect on cell proliferation after 72 hrs by MTS assay; format: functional, cell-based
LNCaP = experiment: Antiproliferative activity against human LNCAP cells assessed as effect on cell proliferation after 72 hrs by MTS assay; format: functional, cell-based
[12] = biological target: T2, Protein cereblon/Focal adhesion kinase 1 (Mus musculus) (UniProt P34152+Q8C7D2); experiment: Protac activity at CRBN/FAK in mouse TM3 cells assessed as reduction in FAK autophosphorylation at tyr 397 residue at 100 nM after 1 hr by Western blot analysis relative to control; format: cell-based; parameters: scale not given: the % may be the effect or the level left
In short: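 In a time course, TM3 cells were exposed to 100 nM, and FAK and pFAK Tyr397 levels were followed by immunoblot at successive time points.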

[13] = biological target: T2, Protein cereblon/Focal adhesion kinase 1 (Mus musculus); experiment: Protac activity at CRBN/FAK in mouse TM3 cells assessed as reduction in FAK autophosphorylation at tyr 397 residue at <1 nM after 8 hrs by Western blot analysis; format: cell-based; conditions: dose nM <1, time 8.0 hrs
In short: (§5)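 TM3 cells were treated at the indicated doses for 8 h, then immunoblotted for FAK phosphorylated at Tyr397.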

[14] = biological target: T2, Protein cereblon/Focal adhesion kinase 1 (Mus musculus); experiment: Protac activity at CRBN/FAK in mouse TM3 cells assessed as reduction in FAK autophosphorylation at tyr 397 residue at 1 to 3000 nM after 8 hrs by Western blot analysis; format: cell-based; conditions: dose nM 1-3000, time 8.0 hrs; in short: as §5

Row | Activity [1] [%] | Activity [2] [%] | SMILES | further results
1 | 85 | 95 | CN(c1ncccc1CNc1nc(Nc2ccc(NC(=O)c3cn(CCCCCOCCCc4cccc5c4C(=O)N(C4CCC(=O)NC4=O)C5=O)nn3)cc2)ncc1C(F)(F)F)S(C)(=O)=O (stereo not given) | 
2 | 46 | 94 | CN(c1ncccc1CNc1nc(Nc2ccc(NC(=O)c3cn(CCOCCOCCOCCNc4cccc5c4C(=O)N(C4CCC(=O)NC4=O)C5=O)nn3)cc2)ncc1C(F)(F)F)S(C)(=O)=O (stereo not given) | 
3 | 62 | 90 | CN(c1ncccc1CNc1nc(Nc2ccc(NC(=O)c3cn(CCOCCOCCCc4cccc5c4C(=O)N(C4CCC(=O)NC4=O)C5=O)nn3)cc2)ncc1C(F)(F)F)S(C)(=O)=O (stereo not given) | 
4 | 0 | 0 | CN(c1ncccc1CNc1ncc(C(F)(F)F)c(Nc2ccc(NC(=O)c3cn(CCOCCOCCOCCNc4cccc5c4C(=O)N(C4CCC(=O)NC4=O)C5=O)nn3)cc2)n1)S(C)(=O)=O (stereo not given) | 
5 | 10 | 30 | CN(c1ncccc1CNc1nc(Nc2ccc(C(=O)NCc3cn(CCOCCOCCOCCNc4cccc5c4C(=O)N(C4CCC(=O)NC4=O)C5=O)nn3)cc2)ncc1C(F)(F)F)S(C)(=O)=O (stereo not given) | 
6 | 71 | 96 | CN(c1nccnc1CNc1nc(Nc2ccc(NC(=O)c3cn(CCOCCOCCNc4cccc5c4C(=O)N(C4CCC(=O)NC4=O)C5=O)nn3)cc2)ncc1C(F)(F)F)S(C)(=O)=O (stereo not given) | 
7 | 67 | 93 | CN(c1ncccc1CNc1nc(Nc2ccc(NC(=O)c3cn(CCCCCCCCNc4cccc5c4C(=O)N(C4CCC(=O)NC4=O)C5=O)nn3)cc2)ncc1C(F)(F)F)S(C)(=O)=O (stereo not given) | 
8 | 30 | 82 | CN(c1ncccc1CNc1nc(Nc2ccc(NC(=O)c3cn(CCOCCOCCOCCOCCNc4cccc5c4C(=O)N(C4CCC(=O)NC4=O)C5=O)nn3)cc2)ncc1C(F)(F)F)S(C)(=O)=O (stereo not given) | 
9 | 55 | 81 | CN(c1ncccc1CNc1nc(Nc2ccc(C(=O)NCc3cn(CCOCCNc4cccc5c4C(=O)N(C4CCC(=O)NC4=O)C5=O)nn3)cc2)ncc1C(F)(F)F)S(C)(=O)=O (stereo not given) | 
10 | 40 | 92 | CN(c1ncccc1CNc1nc(Nc2ccc(NC(=O)c3cn(CCOCCNc4cccc5c4C(=O)N(C4CCC(=O)NC4=O)C5=O)nn3)cc2)ncc1C(F)(F)F)S(C)(=O)=O (stereo not given) | 
11 | 5 | 22 | CN(c1nccnc1CNc1nc(Nc2ccc(C(=O)NCc3cn(CCOCCOCCOCCNc4cccc5c4C(=O)N(C4CCC(=O)NC4=O)C5=O)nn3)cc2)ncc1C(F)(F)F)S(C)(=O)=O (stereo not given) | 
12 | 62 | 90 | CN(c1ncccc1CNc1nc(Nc2ccc(NC(=O)c3cn(CCCCCOCC#Cc4cccc5c4C(=O)N(C4CCC(=O)NC4=O)C5=O)nn3)cc2)ncc1C(F)(F)F)S(C)(=O)=O (stereo not given) | 
13 | 0 | 2 | CN(c1ncccc1CNc1ncc(C(F)(F)F)c(Nc2ccc(NC(=O)c3cn(CCOCCOCCNc4cccc5c4C(=O)N(C4CCC(=O)NC4=O)C5=O)nn3)cc2)n1)S(C)(=O)=O (stereo not given) | 
14 | 40 | 65 | CN(c1ncccc1CNc1nc(Nc2ccc(C(=O)NCc3cn(CCOCCOCCNc4cccc5c4C(=O)N(C4CCC(=O)NC4=O)C5=O)nn3)cc2)ncc1C(F)(F)F)S(C)(=O)=O (stereo not given) | 
15 | 40 | 85 | CN(c1ncccc1CNc1nc(Nc2ccc(NC(=O)c3cn(CCCCCCCCCc4cccc5c4C(=O)N(C4CCC(=O)NC4=O)C5=O)nn3)cc2)ncc1C(F)(F)F)S(C)(=O)=O (stereo not given) | 
16 | 62 | 90 | CN(c1ncccc1CNc1nc(Nc2ccc(NC(=O)c3cn(CCOCCOCC#Cc4cccc5c4C(=O)N(C4CCC(=O)NC4=O)C5=O)nn3)cc2)ncc1C(F)(F)F)S(C)(=O)=O (stereo not given) | 
17 | 32 | 90 | CN(c1nccnc1CNc1nc(Nc2ccc(NC(=O)c3cn(CCOCCNc4cccc5c4C(=O)N(C4CCC(=O)NC4=O)C5=O)nn3)cc2)ncc1C(F)(F)F)S(C)(=O)=O (stereo not given) | 
18 | 62 | 90 | CN(c1ncccc1CNc1nc(Nc2ccc(NC(=O)c3cn(CCCCCCCC#Cc4cccc5c4C(=O)N(C4CCC(=O)NC4=O)C5=O)nn3)cc2)ncc1C(F)(F)F)S(C)(=O)=O (stereo not given) | 
19 | 0 | 0 | CN(c1ncccc1CNc1ncc(C(F)(F)F)c(Nc2ccc(NC(=O)c3cn(CCOCCNc4cccc5c4C(=O)N(C4CCC(=O)NC4=O)C5=O)nn3)cc2)n1)S(C)(=O)=O (stereo not given) | 
20 | 90 | 99 | CN(c1ncccc1CNc1nc(Nc2ccc(NC(=O)c3cn(CCOCCOCCNc4cccc5c4C(=O)N(C4CCC(=O)NC4=O)C5=O)nn3)cc2)ncc1C(F)(F)F)S(C)(=O)=O (stereo not given) | Activity [3]: inactive; Activity [4]: inactive; Activity (TM3): inactive; DC50 [5]: 0.04 nM; Activity (MDA-MB-436): inactive; Activity [6]: inactive; DC50 [7]: 0.37 nM; Activity [8]: inactive; DC50 [9]: 0.31 nM; DC50 [10]: 0.08 nM; Activity (Ramos): inactive; DC50 [11]: 0.33 nM; Activity (PA-1): inactive; Activity (LNCaP): inactive; Activity [12]: > 50%; Activity [13]: Active; Activity [14]: Active
21 | 35 | 92 | CN(c1nccnc1CNc1nc(Nc2ccc(NC(=O)c3cn(CCOCCOCCOCCNc4cccc5c4C(=O)N(C4CCC(=O)NC4=O)C5=O)nn3)cc2)ncc1C(F)(F)F)S(C)(=O)=O (stereo not given) | 
22 | 37 | 71 | CN(c1nccnc1CNc1nc(Nc2ccc(C(=O)NCc3cn(CCOCCNc4cccc5c4C(=O)N(C4CCC(=O)NC4=O)C5=O)nn3)cc2)ncc1C(F)(F)F)S(C)(=O)=O (stereo not given) | 
23 | 32 | 60 | CN(c1nccnc1CNc1nc(Nc2ccc(C(=O)NCc3cn(CCOCCOCCNc4cccc5c4C(=O)N(C4CCC(=O)NC4=O)C5=O)nn3)cc2)ncc1C(F)(F)F)S(C)(=O)=O (stereo not given) | 
24 | 0 | 0 | CCN1C(=O)CCC(N2C(=O)c3cccc(NCCOCCOCCn4cc(C(=O)Nc5ccc(Nc6ncc(C(F)(F)F)c(NCc7cccnc7N(C)S(C)(=O)=O)n6)cc5)nn4)c3C2=O)C1=O (stereo not given) | 
